Values after ≈ are worked out from the molar mass of the structure shown.
Assays:
[1] = target: Tubulin (Bos taurus, UniProt Q6B856+Q862L2+Q862F3); experiment: Inhibition of bovine brain tubulin polymerization (ITP).
[2] = tested on: CAKI-1; experiment: Cytotoxicity against human renal cancer cells (CAKI-1) using SRB assay.; format: functional; conditions: read-out: ED50 (the source's name)
How it was run: (§1)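 Cells grown at 37 °C in RPMI-1640 with 10% FBS and 100 µg/mL kanamycin, humidified 5% CO2. Seeding density set per line so control A562 reads 1-2.5. Drug given from DMSO stocks, final DMSO ≤2% (v/v), for 3 days. SRB stain, absorbance at 562 nm. […] Triplicates.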

[3] = target: T1, Tubulin (Bos taurus) (UniProt Q6B856+Q862L2+Q862F3); experiment: % inhibition of [3H]colchicine binding to bovine brain tubulin at a concentration of 5 uM
How it was run: (§2)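 [3H]colchicine at 5 µM incubated with 1 µM tubulin. Inhibitor present at the stated concentration (5 or 1 µM). Result given as % inhibition of colchicine binding ± SD.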

[4] = tested on: A549; experiment: Cytotoxicity against human lung carcinoma cells (A-549) using SRB assay.; format: functional; conditions: read-out: ED50 (the source's name); how it was run: as §1
[5] = tested on: HCT-8; experiment: Cytotoxicity against human ileocecal carcinoma cells (HCT-8) using SRB assay.; format: functional; conditions: read-out: ED50 (the source's name); how it was run: as §1
[6] = tested on: KB; experiment: Cytotoxicity against human epidermoid carcinoma of the nasopharyngeal cells (KB) using SRB assay.; format: functional; conditions: read-out: ED50 (the source's name); how it was run: as §1
[7] = tested on: MCF7; experiment: Cytotoxicity against human breast cancer cells (MCF-7) using SRB assay.; format: functional; conditions: read-out: ED50 (the source's name); how it was run: as §1
[8] = tested on: SK-MEL-2; experiment: The compound was tested for the cytotoxicity for the cell lines of human melanoma cancer (SKMEL-2) using SRB assay.; format: functional; conditions: read-out: ED50 (the source's name); how it was run: as §1
[9] = target: T1, Tubulin (Bos taurus); experiment: The compound was tested for the % inhibition of [3H]colchicine binding to bovine brain tubulin at a concentration of 1 uM; how it was run: as §2

**Q.** Which IC50 [1] does the source give for `COc1cccc([C@@H]2CC(=O)c3cc4c(cc3N2)OCO4)c1` here?
**A.** 0.69 µM

**Q.** And the EC50 [2]?
**A.** 0.25 µg/mL (≈ 0.841 µM)

**Q.** And the inhibition [3]?
**A.** 67%

**Q.** What about the EC50 [4] of the same molecule?
**A.** 0.03 µg/mL (≈ 0.101 µM)

**Q.** What about the EC50 [5] of the same molecule?
**A.** 0.02 µg/mL (≈ 0.0673 µM)

**Q.** And the EC50 [6]?
**A.** 0.02 µg/mL (≈ 0.0673 µM)

**Q.** What about the EC50 [7] of the same molecule?
**A.** 0.03 µg/mL (≈ 0.101 µM)

**Q.** For `COc1cccc([C@H]2C/C(=N\NC(=O)C(=O)NC(C)c3ccccc3)c3ccccc3N2)c1` (some centres not stated), which IC50 [1] is on record?
**A.** > 40 µM

**Q.** And the EC50 [2]?
**A.** > 25 µg/mL

**Q.** And the EC50 [4]?
**A.** > 25 µg/mL

**Q.** What about the EC50 [5] of the same molecule?
**A.** > 25 µg/mL

**Q.** And the EC50 [6]?
**A.** > 25 µg/mL

**Q.** And the EC50 [7]?
**A.** > 25 µg/mL

**Q.** How did the EC50 [8] turn out when `COc1ccccc1C1CC(=O)c2ccccc2N1` (configuration not stated) was run?
**A.** 12.5 µg/mL (≈ 49.3 µM)

**Q.** And the IC50 [1]?
**A.** > 40 µM

**Q.** What about the EC50 [2] of the same molecule?
**A.** 25 µg/mL (≈ 98.7 µM)

**Q.** And the EC50 [4]?
**A.** 6 µg/mL (≈ 23.7 µM)

**Q.** And the EC50 [5]?
**A.** 6 µg/mL (≈ 23.7 µM)

**Q.** And the EC50 [6]?
**A.** 1.8 µg/mL (≈ 7.11 µM)

**Q.** And the EC50 [7]?
**A.** 6.5 µg/mL (≈ 25.7 µM)

**Q.** How did the EC50 [8] turn out when `O=C1CC(c2ccc(F)cc2)Nc2cc3c(cc21)OCO3` (configuration not stated) was run?
**A.** 0.2 µg/mL (≈ 0.701 µM)

**Q.** And the IC50 [1]?
**A.** 2 µM

**Q.** What about the EC50 [2] of the same molecule?
**A.** 0.8 µg/mL (≈ 2.8 µM)

**Q.** What about the EC50 [4] of the same molecule?
**A.** 1 µg/mL (≈ 3.51 µM)

**Q.** And the EC50 [5]?
**A.** 0.4 µg/mL (≈ 1.4 µM)

**Q.** And the EC50 [6]?
**A.** 0.3 µg/mL (≈ 1.05 µM)

**Q.** And the EC50 [7]?
**A.** 0.4 µg/mL (≈ 1.4 µM)

**Q.** How did the IC50 [1] turn out when `COc1ccc(C2CC(=O)c3ccccc3N2)cc1` (configuration not stated) was run?
**A.** > 40 µM

**Q.** What about the EC50 [4] of the same molecule?
**A.** > 25 µg/mL

**Q.** And the EC50 [5]?
**A.** > 25 µg/mL

**Q.** And the EC50 [6]?
**A.** > 25 µg/mL

**Q.** And the EC50 [7]?
**A.** > 25 µg/mL

**Q.** How did the IC50 [1] turn out when `O=C1C[C@H](c2ccccc2F)Nc2cc3c(cc21)OCO3` was run?
**A.** 12 µM

**Q.** And the EC50 [2]?
**A.** 1.25 µg/mL (≈ 4.38 µM)

**Q.** What about the EC50 [4] of the same molecule?
**A.** 0.6 µg/mL (≈ 2.1 µM)

**Q.** And the EC50 [5]?
**A.** 0.5 µg/mL (≈ 1.75 µM)

**Q.** And the EC50 [6]?
**A.** 0.43 µg/mL (≈ 1.51 µM)

**Q.** What about the EC50 [7] of the same molecule?
**A.** 0.85 µg/mL (≈ 2.98 µM)

**Q.** For `COc1cccc(-c2cc(O)c3cccnc3n2)c1`, which IC50 [1] is on record?
**A.** 0.79 µM

**Q.** And the inhibition [3]?
**A.** 24%

**Q.** `CC(NC(=O)C(=O)N/N=C1\C[C@@H](c2ccccc2F)Nc2cc3c(cc21)OCO3)c1ccccc1` (some centres not stated) was tested. Which IC50 [1] did it give?
**A.** > 40 µM

**Q.** What about the EC50 [2] of the same molecule?
**A.** > 25 µg/mL

**Q.** And the EC50 [4]?
**A.** 13 µg/mL (≈ 27.4 µM)

**Q.** And the EC50 [5]?
**A.** 2.1 µg/mL (≈ 4.43 µM)

**Q.** What about the EC50 [6] of the same molecule?
**A.** 18 µg/mL (≈ 37.9 µM)

**Q.** And the EC50 [7]?
**A.** 8.5 µg/mL (≈ 17.9 µM)

**Q.** For `O=C1CC(c2ccccc2)Nc2ccccc21` (configuration not stated) [Aza-flavanone], which EC50 [8] is on record?
**A.** 0.13 µg/mL (≈ 0.582 µM)

**Q.** And the IC50 [1]?
**A.** 2.7 µM

**Q.** What about the EC50 [2] of the same molecule?
**A.** 0.013 µg/mL (≈ 0.0582 µM)

**Q.** And the EC50 [4]?
**A.** 0.013 µg/mL (≈ 0.0582 µM)

**Q.** What about the EC50 [5] of the same molecule?
**A.** 0.013 µg/mL (≈ 0.0582 µM)

**Q.** What about the EC50 [6] of the same molecule?
**A.** 0.07 µg/mL (≈ 0.314 µM)

**Q.** What about the EC50 [7] of the same molecule?
**A.** 0.13 µg/mL (≈ 0.582 µM)

**Q.** For `COc1cccc([C@H]2C/C(=N\NC(=O)C(=O)NC(C)c3ccccc3)c3cc4c(cc3N2)OCO4)c1` (some centres not stated), which IC50 [1] is on record?
**A.** > 40 µM

**Q.** And the EC50 [2]?
**A.** > 25 µg/mL

**Q.** And the EC50 [4]?
**A.** 11.5 µg/mL (≈ 23.6 µM)

**Q.** What about the EC50 [5] of the same molecule?
**A.** 1.5 µg/mL (≈ 3.08 µM)

**Q.** And the EC50 [6]?
**A.** 12 µg/mL (≈ 24.7 µM)

**Q.** And the EC50 [7]?
**A.** 6.3 µg/mL (≈ 12.9 µM)

**Q.** How did the IC50 [1] turn out when `COc1cccc([C@@H]2C/C(=N\NC(=O)C(=O)NC(C)c3ccccc3)c3cc4c(cc3N2)OCO4)c1` (some centres not stated) was run?
**A.** > 40 µM

**Q.** What about the EC50 [2] of the same molecule?
**A.** 12.5 µg/mL (≈ 25.7 µM)

**Q.** What about the EC50 [4] of the same molecule?
**A.** 2.4 µg/mL (≈ 4.93 µM)

**Q.** What about the EC50 [5] of the same molecule?
**A.** 1 µg/mL (≈ 2.06 µM)

**Q.** What about the EC50 [6] of the same molecule?
**A.** 1.8 µg/mL (≈ 3.7 µM)

**Q.** What about the EC50 [7] of the same molecule?
**A.** 3 µg/mL (≈ 6.17 µM)

**Q.** Which EC50 [8] does the source give for `COc1cccc(C2CC(=O)c3cc(N4CCCC4)ccc3N2)c1` (configuration not stated) here?
**A.** 0.016 µg/mL (≈ 0.0496 µM)

**Q.** And the IC50 [1]?
**A.** 0.66 µM

**Q.** And the EC50 [2]?
**A.** 0.008 µg/mL (≈ 0.0248 µM)

**Q.** And the inhibition [9]?
**A.** 63%

**Q.** And the inhibition [3]?
**A.** 91%

**Q.** And the EC50 [4]?
**A.** 0.01 µg/mL (≈ 0.031 µM)

**Q.** And the EC50 [5]?
**A.** 0.016 µg/mL (≈ 0.0496 µM)

**Q.** And the EC50 [6]?
**A.** 0.008 µg/mL (≈ 0.0248 µM)

**Q.** What about the EC50 [7] of the same molecule?
**A.** 0.11 µg/mL (≈ 0.341 µM)

**Q.** With `COc1cccc(C2CC(=O)c3cc4c(cc3N2)OCO4)c1` (configuration not stated) as the molecule, how does the EC50 [8] read?
**A.** 0.06 µg/mL (≈ 0.202 µM)

**Q.** And the IC50 [1]?
**A.** 0.82 µM

**Q.** And the EC50 [2]?
**A.** 0.06 µg/mL (≈ 0.202 µM)

**Q.** And the inhibition [3]?
**A.** 60%

**Q.** What about the EC50 [4] of the same molecule?
**A.** 0.04 µg/mL (≈ 0.135 µM)

**Q.** What about the EC50 [5] of the same molecule?
**A.** 0.04 µg/mL (≈ 0.135 µM)

**Q.** And the EC50 [6]?
**A.** 0.02 µg/mL (≈ 0.0673 µM)

**Q.** And the EC50 [7]?
**A.** 0.04 µg/mL (≈ 0.135 µM)
